Results of several laboratories.
Each line is one published result; the experiments were not run side by side.
Target: Cyclin-dependent kinase 2 (CDK2, Homo sapiens, UniProt P24941)
Technique: competition with immobilised ligand

O=C(NCC1CCOCC1)c1n[nH]cc1NC(=O)c1c(F)cccc1F
remaining binding (binding; 1 µM): 49%

Cc1cnc(Nc2ccc(C(=O)N3CCC(N4CCCC4)CC3)cc2)nc1-c1cc2ccccc2s1
remaining binding (binding; 1 µM): 35%

O=S(=O)(NC1CCC(c2cc(F)ccc2F)(S(=O)(=O)c2ccc(Cl)cc2)CC1)C(F)(F)F (stereo not shown)
remaining binding (cell-free assay; 1 µM): 100%

CC(C)(C)c1ccc(-c2nc(CBr)nn2-c2cccc(O)c2)cc1
remaining binding (cell-free assay; 10 µM): 90%

COc1cnc(Nc2cccc(S(N)(=O)=O)c2)nc1N1CCN(c2ccccc2)C(=O)C1
remaining binding (binding; 1 µM): 97%

CO[C@H]1CC[C@H](CNc2ccc(S(=O)(=O)NC(=O)c3ccc(N4CCN(CC5=C(c6ccc(Cl)cc6)CC(C)(C)CC5)CC4)cc3Oc3cnc4[nH]ccc4c3)cc2[N+](=O)[O-])CC1
remaining binding (cell-free assay; 1 µM): 100%

c1cncc(-c2cccc(Nc3nccc(NC4CCCCC4)n3)c2)c1
remaining binding (binding; 10 µM): 81%

O=C(O)c1cc(-c2ccc(C3CCNCC3)cc2)c2ccc(-c3ccc(C(F)(F)F)cc3)cc2c1
remaining binding (cell-free assay; 1 µM): 100%

F[C@@H]1CCN(c2nccc(-c3cnn4ncccc34)n2)C1
remaining binding (binding; 1 µM): 100%

C[C@H](c1ccc(F)cc1)N(Cc1cccc(C(=O)O)c1)C(=O)c1cnc2ccccc2c1
remaining binding (cell-free assay; 1 µM): 100%

CNC(=O)[C@@H]1CC[C@@H](n2c(-c3ccc4cnccc4c3)nc3ccc(C(=O)NCc4cccc(C(N)=O)c4)cc32)C1
remaining binding (binding; 1 µM): 100%

C[C@@H]1CN(c2ccc3ncc(-c4ccc5[nH]nc(C6CC6)c5c4)n3n2)C[C@H](C)O1
remaining binding (binding; 50 nM): 100%

O=C(c1ccc(Nc2nccc(-c3cc4ccccc4s3)n2)cc1)N1CCC(N2CCCC2)CC1
remaining binding (binding; 1 µM): 84%

CN(CCCC(F)(F)F)c1nccc(-c2cnn3ncccc23)n1
remaining binding (binding; 1 µM): 100%

COc1ccc2c(c1)O[C@H](c1ccc(OC)c(OC)c1)C[C@@H]2NC(=O)C1(c2ccc3c(c2)OC(F)(F)O3)CC1
remaining binding (cell-free assay; 1 µM): 100%

O=C(c1ccc(Nc2ncc(Cl)c(-c3cc4ccccc4s3)n2)cc1)N1CCC(N2CCCC2)CC1
remaining binding (binding; 1 µM): 12%
